Experimental data taken from ChEMBL document CHEMBL1157014, “Synthesis, characterization and biological evaluation of some thiourea derivatives bearing benzothiazole moiety as potential antimicrobial and anticancer agents” (Eur J Med Chem, 2010).
Values after ≈ are worked out from the molar mass of the structure shown.

System: Staphylococcus aureus
Test: Antibacterial activity against Staphylococcus aureus ATCC 29213 after 24 hrs by browth microdilution assay
Type: functional
Settings: ATCC 29213, 24 h
Procedure, shortened: (§1)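 Broth microdilution per CLSI. Colonies suspended in 0.9% saline and adjusted to McFarland 0.5. Compounds dissolved in DMSO, diluted with distilled water to 100, 50, 25, 12.5, 6.25 and 3.125 µg/ml, with DMSO as negative control. Gentamycin (Gram-negative) and amikacin (Gram-positive) served as reference drugs. Incubation at 37 °C for 24 h. MIC taken as the lowest concentration preventing visible growth.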

| MIC | SMILES |
| --- | --- |
| 50 µg/mL (≈ 140 µM) | CCCC(=O)NC(=S)Nc1nc2cc(Br)ccc2s1 |
| 50 µg/mL (≈ 157 µM) | O=C(NC(=S)Nc1nc2ccccc2s1)c1cccs1 |
| 25 µg/mL (≈ 68.6 µM) | O=C(NC(=S)Nc1nc2cc([N+](=O)[O-])ccc2s1)c1cccs1 |
| 50 µg/mL (≈ 155 µM) | O=C(NC(=S)Nc1nc2ccccc2s1)N1CCOCC1 |
| 50 µg/mL (≈ 134 µM) | Nc1ccc2sc(NC(=S)NC(=O)c3ccc([N+](=O)[O-])cc3)nc2c1 |

| SMILES | MIC |
| --- | --- |
| NCC[C@H](O)C(=O)N[C@@H]1C[C@H](N)[C@@H](O[C@H]2O[C@H](CN)[C@@H](O)[C@H](O)[C@H]2O)[C@H](O)[C@H]1O[C@H]1O[C@H](CO)[C@@H](O)[C@H](N)[C@H]1O [AMIKACIN] | 2 µg/mL (≈ 3.42 µM) |

System: Pichia kudriavzevii
Test: Antifungal activity against Candida krusei ATCC 6268 after 48 hrs by browth microdilution assay
Type: functional
Settings: ATCC 6268, 48 h
Procedure, shortened: (§2)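 Yeast colonies suspended in 0.9% saline and adjusted to McFarland 0.5, then tested by CLSI broth microdilution. Compounds in DMSO, diluted with distilled water to 3.125–100 µg/ml, with DMSO as negative control and nystatin as reference. Incubation at 37 °C, read after 48 h. MIC is the lowest concentration with no visible growth.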

| MIC | SMILES |
| --- | --- |
| 50 µg/mL (≈ 140 µM) | CCCC(=O)NC(=S)Nc1nc2cc(Br)ccc2s1 |
| 25 µg/mL (≈ 78.3 µM) | O=C(NC(=S)Nc1nc2ccccc2s1)c1cccs1 |
| 20 µg/mL (≈ 54.9 µM) | O=C(NC(=S)Nc1nc2cc([N+](=O)[O-])ccc2s1)c1cccs1 |
| 25 µg/mL (≈ 77.5 µM) | O=C(NC(=S)Nc1nc2ccccc2s1)N1CCOCC1 |
| 50 µg/mL (≈ 134 µM) | Nc1ccc2sc(NC(=S)NC(=O)c3ccc([N+](=O)[O-])cc3)nc2c1 |

System: Enterococcus faecalis
Test: Antibacterial activity against Enterococcus faecalis ATCC 29212 after 24 hrs by browth microdilution assay
Type: functional
Settings: ATCC 29212, 24 h
Procedure, shortened: as §1

| MIC | SMILES |
| --- | --- |
| 50 µg/mL (≈ 140 µM) | CCCC(=O)NC(=S)Nc1nc2cc(Br)ccc2s1 |
| 50 µg/mL (≈ 157 µM) | O=C(NC(=S)Nc1nc2ccccc2s1)c1cccs1 |
| 15 µg/mL (≈ 41.2 µM) | O=C(NC(=S)Nc1nc2cc([N+](=O)[O-])ccc2s1)c1cccs1 |
| 50 µg/mL (≈ 155 µM) | O=C(NC(=S)Nc1nc2ccccc2s1)N1CCOCC1 |
| 50 µg/mL (≈ 134 µM) | Nc1ccc2sc(NC(=S)NC(=O)c3ccc([N+](=O)[O-])cc3)nc2c1 |

| SMILES | MIC |
| --- | --- |
| NCC[C@H](O)C(=O)N[C@@H]1C[C@H](N)[C@@H](O[C@H]2O[C@H](CN)[C@@H](O)[C@H](O)[C@H]2O)[C@H](O)[C@H]1O[C@H]1O[C@H](CO)[C@@H](O)[C@H](N)[C@H]1O [AMIKACIN] | 4 µg/mL (≈ 6.83 µM) |

System: Pseudomonas aeruginosa
Test: Antibacterial activity against Pseudomonas aeruginosa ATCC 27853 after 24 hrs by browth microdilution assay
Type: functional
Settings: ATCC 27853, 24 h
Procedure, shortened: as §1

| MIC | SMILES |
| --- | --- |
| 50 µg/mL (≈ 140 µM) | CCCC(=O)NC(=S)Nc1nc2cc(Br)ccc2s1 |
| 50 µg/mL (≈ 157 µM) | O=C(NC(=S)Nc1nc2ccccc2s1)c1cccs1 |
| 20 µg/mL (≈ 54.9 µM) | O=C(NC(=S)Nc1nc2cc([N+](=O)[O-])ccc2s1)c1cccs1 |
| 50 µg/mL (≈ 155 µM) | O=C(NC(=S)Nc1nc2ccccc2s1)N1CCOCC1 |
| 50 µg/mL (≈ 134 µM) | Nc1ccc2sc(NC(=S)NC(=O)c3ccc([N+](=O)[O-])cc3)nc2c1 |

System: Candida tropicalis
Test: Antifungal activity against Candida tropicalis ATCC 20336 after 48 hrs by browth microdilution assay
Type: functional
Settings: ATCC 20336, 48 h
Procedure, shortened: as §2

| MIC | SMILES |
| --- | --- |
| 50 µg/mL (≈ 140 µM) | CCCC(=O)NC(=S)Nc1nc2cc(Br)ccc2s1 |
| 50 µg/mL (≈ 157 µM) | O=C(NC(=S)Nc1nc2ccccc2s1)c1cccs1 |
| 15 µg/mL (≈ 41.2 µM) | O=C(NC(=S)Nc1nc2cc([N+](=O)[O-])ccc2s1)c1cccs1 |
| 25 µg/mL (≈ 77.5 µM) | O=C(NC(=S)Nc1nc2ccccc2s1)N1CCOCC1 |
| 25 µg/mL (≈ 66.9 µM) | Nc1ccc2sc(NC(=S)NC(=O)c3ccc([N+](=O)[O-])cc3)nc2c1 |

System: Escherichia coli
Test: microbe, parasite or virus in culture
Settings: ATCC 25922, 24 h

| MIC | SMILES |
| --- | --- |
| 25 µg/mL (≈ 78.3 µM) | O=C(NC(=S)Nc1nc2ccccc2s1)c1cccs1 |
| 15 µg/mL (≈ 41.2 µM) | O=C(NC(=S)Nc1nc2cc([N+](=O)[O-])ccc2s1)c1cccs1 |
| 25 µg/mL (≈ 77.5 µM) | O=C(NC(=S)Nc1nc2ccccc2s1)N1CCOCC1 |
| 25 µg/mL (≈ 66.9 µM) | Nc1ccc2sc(NC(=S)NC(=O)c3ccc([N+](=O)[O-])cc3)nc2c1 |

System: HeLa
Test: Cytotoxicity against human HeLa after 24 hrs by MTT assay
Type: functional, cell-based
Settings: not given
Procedure, shortened: (§3)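 Cells grown in MEM with 10% FBS and 1% glutamine at 5% CO2, seeded at 1.0×10^4 cells. Exposed to compounds at 1–100 µM in medium containing 0.1% DMSO for 24 h at 37 °C. MTT (1 mg/ml) added for 5 h at 37 °C, then DMSO added and absorbance read at 540 nm. Run in triplicate; IC50 determined.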

| SMILES | IC50 |
| --- | --- |
| CCCC(=O)NC(=S)Nc1nc2cc(Br)ccc2s1 | 60.2 µM |
| O=C(NC(=S)Nc1nc2ccccc2s1)c1cccs1 | 68.2 µM |
| O=C(NC(=S)Nc1nc2cc([N+](=O)[O-])ccc2s1)c1cccs1 | 72.6 µM |
| O=C(NC(=S)Nc1nc2ccccc2s1)N1CCOCC1 | 51.8 µM |
| Nc1ccc2sc(NC(=S)NC(=O)c3ccc([N+](=O)[O-])cc3)nc2c1 | 63.1 µM |

System: Proteus vulgaris
Test: Antibacterial activity against Proteus vulgaris ATCC 13315 after 24 hrs by browth microdilution assay
Type: functional
Settings: ATCC 13315, 24 h
Procedure, shortened: as §1

| MIC | SMILES |
| --- | --- |
| 50 µg/mL (≈ 140 µM) | CCCC(=O)NC(=S)Nc1nc2cc(Br)ccc2s1 |
| 50 µg/mL (≈ 157 µM) | O=C(NC(=S)Nc1nc2ccccc2s1)c1cccs1 |
| 20 µg/mL (≈ 54.9 µM) | O=C(NC(=S)Nc1nc2cc([N+](=O)[O-])ccc2s1)c1cccs1 |
| 25 µg/mL (≈ 77.5 µM) | O=C(NC(=S)Nc1nc2ccccc2s1)N1CCOCC1 |
| 25 µg/mL (≈ 66.9 µM) | Nc1ccc2sc(NC(=S)NC(=O)c3ccc([N+](=O)[O-])cc3)nc2c1 |

System: Nakaseomyces glabratus
Test: Antifungal activity against Candida glabrata ATCC 32554 after 48 hrs by browth microdilution assay
Type: functional
Settings: ATCC 32554, 48 h
Procedure, shortened: as §2

| MIC | SMILES |
| --- | --- |
| 50 µg/mL (≈ 140 µM) | CCCC(=O)NC(=S)Nc1nc2cc(Br)ccc2s1 |
| 25 µg/mL (≈ 78.3 µM) | O=C(NC(=S)Nc1nc2ccccc2s1)c1cccs1 |
| 10 µg/mL (≈ 27.4 µM) | O=C(NC(=S)Nc1nc2cc([N+](=O)[O-])ccc2s1)c1cccs1 |
| 25 µg/mL (≈ 77.5 µM) | O=C(NC(=S)Nc1nc2ccccc2s1)N1CCOCC1 |
| 50 µg/mL (≈ 134 µM) | Nc1ccc2sc(NC(=S)NC(=O)c3ccc([N+](=O)[O-])cc3)nc2c1 |

System: Candida albicans
Test: Antifungal activity against Candida albicans ATCC 90028 after 48 hrs by browth microdilution assay
Type: functional
Settings: ATCC 90028, 48 h
Procedure, shortened: as §2

| MIC | SMILES |
| --- | --- |
| 25 µg/mL (≈ 69.8 µM) | CCCC(=O)NC(=S)Nc1nc2cc(Br)ccc2s1 |
| 50 µg/mL (≈ 157 µM) | O=C(NC(=S)Nc1nc2ccccc2s1)c1cccs1 |
| 15 µg/mL (≈ 41.2 µM) | O=C(NC(=S)Nc1nc2cc([N+](=O)[O-])ccc2s1)c1cccs1 |
| 25 µg/mL (≈ 77.5 µM) | O=C(NC(=S)Nc1nc2ccccc2s1)N1CCOCC1 |
| 50 µg/mL (≈ 134 µM) | Nc1ccc2sc(NC(=S)NC(=O)c3ccc([N+](=O)[O-])cc3)nc2c1 |

System: Enterobacter cloacae
Test: Antibacterial activity against Enterobacter cloacae ATCC 13047 after 24 hrs by browth microdilution assay
Type: functional
Settings: ATCC 13047, 24 h
Procedure, shortened: as §1

| MIC | SMILES |
| --- | --- |
| 50 µg/mL (≈ 140 µM) | CCCC(=O)NC(=S)Nc1nc2cc(Br)ccc2s1 |
| 50 µg/mL (≈ 157 µM) | O=C(NC(=S)Nc1nc2ccccc2s1)c1cccs1 |
| 15 µg/mL (≈ 41.2 µM) | O=C(NC(=S)Nc1nc2cc([N+](=O)[O-])ccc2s1)c1cccs1 |
| 25 µg/mL (≈ 77.5 µM) | O=C(NC(=S)Nc1nc2ccccc2s1)N1CCOCC1 |
| 25 µg/mL (≈ 66.9 µM) | Nc1ccc2sc(NC(=S)NC(=O)c3ccc([N+](=O)[O-])cc3)nc2c1 |

System: Staphylococcus aureus (ATCC 25923)
Test: Antibacterial activity against Staphylococcus aureus ATCC 25923 after 24 hrs by browth microdilution assay
Settings: ATCC 25923, 24 h

| MIC | SMILES |
| --- | --- |
| 50 µg/mL (≈ 157 µM) | O=C(NC(=S)Nc1nc2ccccc2s1)c1cccs1 |
| 25 µg/mL (≈ 68.6 µM) | O=C(NC(=S)Nc1nc2cc([N+](=O)[O-])ccc2s1)c1cccs1 |
| 50 µg/mL (≈ 155 µM) | O=C(NC(=S)Nc1nc2ccccc2s1)N1CCOCC1 |
| 50 µg/mL (≈ 134 µM) | Nc1ccc2sc(NC(=S)NC(=O)c3ccc([N+](=O)[O-])cc3)nc2c1 |

| SMILES | MIC |
| --- | --- |
| NCC[C@H](O)C(=O)N[C@@H]1C[C@H](N)[C@@H](O[C@H]2O[C@H](CN)[C@@H](O)[C@H](O)[C@H]2O)[C@H](O)[C@H]1O[C@H]1O[C@H](CO)[C@@H](O)[C@H](N)[C@H]1O [AMIKACIN] | 2 µg/mL (≈ 3.42 µM) |

System: MCF7
Test: Cytotoxicity against human MCF7 after 24 hrs by MTT assay
Type: functional, cell-based
Settings: MCF7, 24 h
Procedure, shortened: as §3

| SMILES | IC50 |
| --- | --- |
| CCCC(=O)NC(=S)Nc1nc2cc(Br)ccc2s1 | 45.7 µM |
| O=C(NC(=S)Nc1nc2ccccc2s1)c1cccs1 | 32.6 µM |
| O=C(NC(=S)Nc1nc2cc([N+](=O)[O-])ccc2s1)c1cccs1 | 35.9 µM |
| O=C(NC(=S)Nc1nc2ccccc2s1)N1CCOCC1 | 29.3 µM |
| Nc1ccc2sc(NC(=S)NC(=O)c3ccc([N+](=O)[O-])cc3)nc2c1 | 33.2 µM |

System: Staphylococcus epidermidis
Test: Antibacterial activity against Staphylococcus epidermidis ATCC 12228 after 24 hrs by browth microdilution assay
Type: functional
Settings: ATCC 12228, 24 h
Procedure, shortened: as §1

| MIC | SMILES |
| --- | --- |
| 50 µg/mL (≈ 140 µM) | CCCC(=O)NC(=S)Nc1nc2cc(Br)ccc2s1 |
| 50 µg/mL (≈ 157 µM) | O=C(NC(=S)Nc1nc2ccccc2s1)c1cccs1 |
| 10 µg/mL (≈ 27.4 µM) | O=C(NC(=S)Nc1nc2cc([N+](=O)[O-])ccc2s1)c1cccs1 |
| 25 µg/mL (≈ 77.5 µM) | O=C(NC(=S)Nc1nc2ccccc2s1)N1CCOCC1 |
| 50 µg/mL (≈ 134 µM) | Nc1ccc2sc(NC(=S)NC(=O)c3ccc([N+](=O)[O-])cc3)nc2c1 |

| SMILES | MIC |
| --- | --- |
| NCC[C@H](O)C(=O)N[C@@H]1C[C@H](N)[C@@H](O[C@H]2O[C@H](CN)[C@@H](O)[C@H](O)[C@H]2O)[C@H](O)[C@H]1O[C@H]1O[C@H](CO)[C@@H](O)[C@H](N)[C@H]1O [AMIKACIN] | 0.5 µg/mL (≈ 0.854 µM) |
